Hits are enriched below; roughly 1.4% of the tested compounds scored in any of these assays.
NR2E3 ag-1 = activates human NR2E3 receptor; 360,000 compounds, 0.35% hits; Q9Y5X4; AID 602229; CHO-S Gal4-NCOR/VP16-NR2E3 two-hybrid, luciferase; inhibition of corepressor binding, % at 3.98 µM;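 active means inhibition above the mean of all tested compounds plus 3 SD, cut at about 70% in these data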;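 further: 0% = DMSO with NR2E3 transfected cells and 100% = cells lacking NR2E3 construct; higher means lower luciferase signal from less NR2E3 corepressor binding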
Rev-erbA mod = Rev-erb alpha (human) modulation; P20393; activity, % at 10 µM; 370,000 compounds, 0.79% hits; Rev-erbα–FITC-DNA binding, fluorescence polarization, 90 min;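 active means activity above about 14%, limit read from the data; passing the limit was not always enough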;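 further: 0% = DMSO wells with 35 nM protein and 100% = DMSO wells with 750 nM protein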
Target sequence (P20393 whole entry, looked up): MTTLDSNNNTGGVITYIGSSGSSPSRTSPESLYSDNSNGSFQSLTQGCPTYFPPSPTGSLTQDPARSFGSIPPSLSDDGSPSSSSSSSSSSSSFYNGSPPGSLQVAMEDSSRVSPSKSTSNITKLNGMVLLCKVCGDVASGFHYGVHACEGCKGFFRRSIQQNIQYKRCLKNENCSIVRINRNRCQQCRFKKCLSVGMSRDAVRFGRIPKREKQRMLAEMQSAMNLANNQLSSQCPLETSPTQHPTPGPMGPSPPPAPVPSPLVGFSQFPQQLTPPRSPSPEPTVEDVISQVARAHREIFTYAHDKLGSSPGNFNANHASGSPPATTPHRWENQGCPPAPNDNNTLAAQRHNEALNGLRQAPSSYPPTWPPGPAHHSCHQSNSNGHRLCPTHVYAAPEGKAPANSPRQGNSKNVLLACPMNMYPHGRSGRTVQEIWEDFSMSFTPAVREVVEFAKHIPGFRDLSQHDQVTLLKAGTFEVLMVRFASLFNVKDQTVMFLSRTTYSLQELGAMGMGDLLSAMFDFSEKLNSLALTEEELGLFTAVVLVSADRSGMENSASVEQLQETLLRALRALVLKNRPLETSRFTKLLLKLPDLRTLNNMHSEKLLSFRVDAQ
NR2E3 ag-2 = activates human photoreceptor nuclear receptor NR2E3 | GST-NR2E3/biotin-RetCOR TR-FRET, 1536-well | Q9Y5X4 | inhibition of corepressor binding, % at 4.78 µM | 320,000 compounds, 0.12% hits;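 active means percent inhibition above the cutoff of mean plus 3 SD of all tested compounds, set per screening campaign, cut at about 20% in these data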;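 further: 0% = DMSO wells and 100% = biotin wells as full block of FRET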
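Material: NR2E3–RetCOR corepressor complex / Incubation: Compound–protein incubation for 5 h at 4 °C / Dosing: compound at 4.8 µM, single dose / Detection: time-resolved FRET / Benchmarks: high control biotin, low control 0.6% DMSO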
PG9 binder = binds the HIV-1 gp120 antibody PG9 | AID 624416 | inhibition, % at 6.7 µM | TR-FRET gp120-PG9 antibody binding | 360,000 compounds, 0.43% hits; in the data active means inhibition above about 8.5%
PG9 binder conf = confirmation of small molecules binding HIV-1 gp120 antibody PG9; shares compounds with PG9 binder; TR-FRET PG9 antibody binding, biochemical; inhibition, % at 6.7 µM; 1,500 compounds, 90% hits; AID 651571; in the data active means inhibition above about 9%
PGV04 Ab binding = binds control antibody PGV04 in PG9 binder counter-screen | shares compounds with PG9 binder | TR-FRET PGV04 antibody-gp120 binding, biochemical | inhibition, % at 6.7 µM | 1,500 compounds, 95% hits | AID 651604; in the data active means inhibition above about 9.5%
PG9 binder DR = small molecules binding HIV-1 gp120 antibody PG9. shares compounds with PG9 binder. TR-FRET PG9 antibody-gp120 binding inhibition. IC50, µM. 95 tested, under 10 active. AID 651848; in the data active means IC50 below about 10 µM
PGV04 DR counter = binds control antibody PGV04 in PG9 counter-screen; TR-FRET binding to control antibody PGV04; IC50, µM; AID 651937; 95 compounds, 20% hits; shares compounds with PG9 binder
PG126 binding DR = PG126 binding, dose response counter-screen | shares compounds with PG9 binder | TR-FRET binding to antibody PG126, counterscreen | IC50, µM | 95 compounds, 20% hits | AID 651939
* = called active by the depositor. Unless noted, no stated cut-off is given here; in the data, active means IC50 below about 9 µM; inactive means the rest.

How did Cc1cc(-c2n[nH]c(=S)n2N=Cc2ccc(OCc3ccccc3)cc2)n[nH]1 do in these assays?
Rev-erbA mod: -0.9

Results for CC1CCCC(NC(=O)COC(=O)c2ccc3ccccc3n2)C1C (stereo not drawn) ?
NR2E3 ag-1: -15.7; Rev-erbA mod: -5.1; NR2E3 ag-2: 0.8; PG9 binder: 15.1*; PG9 binder conf: 24.3*; PGV04 Ab binding: 31.6*

What do the screens show for `Cc1ccc(-c2nc3sc4c(c3c(=O)n2N)CC(C)(C)OC4)cc1`?
NR2E3 ag-1: -3.0; Rev-erbA mod: 15.5; NR2E3 ag-2: 3.1; PG9 binder: 0.0

Results for Cc1ccc2cc(CN(c3ccccc3C)S(=O)(=O)c3ccccc3)c(=O)[nH]c2c1 ?
NR2E3 ag-1: -17.0; Rev-erbA mod: -1.0; NR2E3 ag-2: 1.7; PG9 binder: 13.5*; PG9 binder conf: 26.2*; PGV04 Ab binding: 44.6*

Results for CC1CCCC(NC(=O)COC(=O)c2ccccc2Sc2ccccc2C#N)C1C (stereo not drawn) ?
NR2E3 ag-1: -19.7; Rev-erbA mod: 20.7; NR2E3 ag-2: 4.5; PG9 binder: 11.7*; PG9 binder conf: 28.6*; PGV04 Ab binding: 47.6*

Results for COc1ccc(N/N=C(\C#N)C(N)=O)cc1 ?
NR2E3 ag-1: 12.4; Rev-erbA mod: -0.2; NR2E3 ag-2: 1.2; PG9 binder: -4.4

How did O=C(COc1ccccc1O)Nc1ccccc1Cl do in these assays?
NR2E3 ag-1: -50.4; Rev-erbA mod: -3.3; NR2E3 ag-2: -0.8; PG9 binder: 0.2

What do the screens show for `Cc1cc(C)n(-c2nc3ccccc3nc2N2CCC(C)CC2)n1`?
NR2E3 ag-1: -0.5; Rev-erbA mod: -3.6; NR2E3 ag-2: 5.1; PG9 binder: 0.7

How did Cc1ccc(C(=O)Nc2nnc(NC(=S)Nc3ccccc3)s2)cc1 do in these assays?
NR2E3 ag-1: -110.5; Rev-erbA mod: 14.2; NR2E3 ag-2: 4.5; PG9 binder: 12.0*; PG9 binder conf: 16.4*; PGV04 Ab binding: 20.2*

How did COc1ccc(/C(O)=C2/C(=O)C(=O)N(CCCN3CCOCC3)C2c2ccc(Cl)cc2)cc1 (stereo not drawn) do in these assays?
NR2E3 ag-1: -4.3; Rev-erbA mod: 1.3; PG9 binder: 11.8*; PG9 binder conf: 25.8*; PGV04 Ab binding: 43.1*

How did COc1ccc(C(=O)OCCCN(C)C2CN(Cc3cn(Cc4cccc(F)c4)nn3)S(=O)(=O)C2)cc1OC (stereo not drawn) do in these assays?
Rev-erbA mod: -2.6

How did Cc1cccc(C)c1OCc1cc(C(=O)NCC2CCCCC2)no1 do in these assays?
NR2E3 ag-1: -25.5; Rev-erbA mod: 0.7; NR2E3 ag-2: -1.3; PG9 binder: 0.2

How did CCN(CC)c1ccc2cc(NC(=O)CCC(=O)O)c(=O)oc2c1 do in these assays?
NR2E3 ag-1: 41.4; Rev-erbA mod: 0.7; NR2E3 ag-2: -1.2; PG9 binder: -5.0

How did CC1CCN(c2ccc(C(=O)O)cc2NS(=O)(=O)c2cccc3cccnc23)CC1 do in these assays?
Rev-erbA mod: -5.1

Results for COc1ccc(OCC(=O)NNC(=S)NC(=O)C2CC2)cc1 ?
NR2E3 ag-1: 17.4; Rev-erbA mod: -4.7; PG9 binder: -2.1

Results for COc1ccc(OC)c(C(C(=O)NC2CCCCC2)N(C(=O)c2snc(C(N)=O)c2N)c2ccccc2OC)c1 (stereo not drawn) ?
NR2E3 ag-1: -9.6; Rev-erbA mod: 14.9; NR2E3 ag-2: 0.5; PG9 binder: 35.9*; PG9 binder conf: 36.0*; PGV04 Ab binding: 59.8*

What do the screens show for `COc1ccc(Cl)cc1S(=O)(=O)N1CCN=C1C`?
NR2E3 ag-1: 19.8; Rev-erbA mod: -0.3; NR2E3 ag-2: 0.5; PG9 binder: 1.5

How did Cc1sc2nc(SCC(=O)Nc3ccccc3F)[nH]c(=O)c2c1C do in these assays?
NR2E3 ag-1: -27.0; Rev-erbA mod: 10.9; NR2E3 ag-2: -2.4; PG9 binder: 8.7*; PG9 binder conf: 20.5*; PGV04 Ab binding: 34.2*

How did CCOc1ccc(NS(=O)(=O)c2ccc(C(=O)N3CCN(c4ncccn4)CC3)cc2)cc1 do in these assays?
NR2E3 ag-1: 28.9; Rev-erbA mod: 0.6; NR2E3 ag-2: 5.8; PG9 binder: 0.6

Results for COc1ccc(C(=O)Nc2ccccc2C(=O)N(Cc2ccco2)C(C(N)=O)C(C)C)cc1 (stereo not drawn) ?
NR2E3 ag-1: -14.4; Rev-erbA mod: 23.8; NR2E3 ag-2: 0.9; PG9 binder: 9.9*; PG9 binder conf: 19.2*; PGV04 Ab binding: 15.7*; PG9 binder DR: >67; PGV04 DR counter: inactive; PG126 binding DR: >67

How did N#Cc1cnn2c(N)c(-c3ccc(Cl)cc3)cnc12 do in these assays?
NR2E3 ag-1: -41.8; Rev-erbA mod: 0.8; NR2E3 ag-2: 1.2; PG9 binder: 15.5*; PG9 binder conf: 24.3*; PGV04 Ab binding: 42.8*

Results for C/C(=N\NC(=O)c1ccc(Cl)cc1)c1ccccn1 ?
NR2E3 ag-1: -30.2; Rev-erbA mod: 0.0; NR2E3 ag-2: -1.7; PG9 binder: -2.0

What do the screens show for `O=C1C(=O)N(CCCn2ccnc2)C(c2cccc(Br)c2)/C1=C(\O)c1ccc2c(c1)OCCO2` (stereo not drawn)?
NR2E3 ag-1: -9.5; Rev-erbA mod: -4.3; NR2E3 ag-2: 16.5; PG9 binder: 26.7*; PG9 binder conf: 44.5*; PGV04 Ab binding: 39.7*; PG9 binder DR: inactive; PGV04 DR counter: 5.44*; PG126 binding DR: 8*

Results for O=C(O)c1ccc(NC2=C/C(=N/S(=O)(=O)c3cccs3)c3ccccc3C2=O)cc1 ?
NR2E3 ag-1: -2.5; Rev-erbA mod: -18.8; PG9 binder: -15.6

Results for O=C1C(=O)N(CCCN2CCOCC2)C(c2ccc(F)cc2)/C1=C(\O)c1ccc2c(c1)OCCO2 (stereo not drawn) ?
NR2E3 ag-1: -13.8; Rev-erbA mod: -4.1; NR2E3 ag-2: 3.7; PG9 binder: 9.4*; PG9 binder conf: 21.4*; PGV04 Ab binding: 23.9*

Results for CN(Cc1ccco1)C(=O)Cn1c(=O)oc2cc(S(=O)(=O)NCc3ccccc3)ccc21 ?
NR2E3 ag-1: -0.5; Rev-erbA mod: -6.3; NR2E3 ag-2: 1.8; PG9 binder: -2.6

How did Cc1nnc(SC(C)C(=O)Nc2sc3c(c2C#N)CCCC3)[nH]c1=O (stereo not drawn) do in these assays?
NR2E3 ag-1: -3.4; Rev-erbA mod: -1.5; NR2E3 ag-2: 1.5; PG9 binder: -0.3

Results for COC(=O)c1cc2c(C)cc3ccc(C)cn3c-2c1C(=O)OC ?
NR2E3 ag-1: -10.2; Rev-erbA mod: 3.2; NR2E3 ag-2: 14.6; PG9 binder: 11.5*; PG9 binder conf: 17.4*; PGV04 Ab binding: 22.1*

What do the screens show for `O=C(NC(=S)Nc1cccc(NC(=S)NC(=O)c2ccccc2)c1)c1ccccc1`?
NR2E3 ag-1: -46.5; Rev-erbA mod: -5.7; PG9 binder: 12.2*; PG9 binder conf: 8.3; PGV04 Ab binding: 14.3*
